Source: ChEMBL document CHEMBL1151228, “Three cyclooctapeptides and one glycoside from Microtoena prainiana” (J Nat Prod, 2004)
Active and inactive are the calls of the source. No cut-off for these calls is given here. Where a SMILES comes first, the peptide text is derived from it.

Assays:
[1] = Cytotoxicity against human Lu04 cells by SRB assay; format: functional, cell-based
In short: (§1)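 Sulforhodamine B (SRB) cytotoxicity assay on human tumour lines: breast cancer Bre04, lung cancer Lu04 and neuroma N04.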

[2] = Cytotoxicity against human Bre04 cells by SRB assay; format: functional, cell-based; in short: as §1
[3] = Cytotoxicity against human N04 cells by SRB assay; format: functional, cell-based; in short: as §1
[4] = molecular target: Angiotensin-converting enzyme (Homo sapiens) (UniProt P12821); assay: Inhibition of ACE at 0.1 mg/ml
Chain of Angiotensin-converting enzyme (Homo sapiens) (P12821 whole entry): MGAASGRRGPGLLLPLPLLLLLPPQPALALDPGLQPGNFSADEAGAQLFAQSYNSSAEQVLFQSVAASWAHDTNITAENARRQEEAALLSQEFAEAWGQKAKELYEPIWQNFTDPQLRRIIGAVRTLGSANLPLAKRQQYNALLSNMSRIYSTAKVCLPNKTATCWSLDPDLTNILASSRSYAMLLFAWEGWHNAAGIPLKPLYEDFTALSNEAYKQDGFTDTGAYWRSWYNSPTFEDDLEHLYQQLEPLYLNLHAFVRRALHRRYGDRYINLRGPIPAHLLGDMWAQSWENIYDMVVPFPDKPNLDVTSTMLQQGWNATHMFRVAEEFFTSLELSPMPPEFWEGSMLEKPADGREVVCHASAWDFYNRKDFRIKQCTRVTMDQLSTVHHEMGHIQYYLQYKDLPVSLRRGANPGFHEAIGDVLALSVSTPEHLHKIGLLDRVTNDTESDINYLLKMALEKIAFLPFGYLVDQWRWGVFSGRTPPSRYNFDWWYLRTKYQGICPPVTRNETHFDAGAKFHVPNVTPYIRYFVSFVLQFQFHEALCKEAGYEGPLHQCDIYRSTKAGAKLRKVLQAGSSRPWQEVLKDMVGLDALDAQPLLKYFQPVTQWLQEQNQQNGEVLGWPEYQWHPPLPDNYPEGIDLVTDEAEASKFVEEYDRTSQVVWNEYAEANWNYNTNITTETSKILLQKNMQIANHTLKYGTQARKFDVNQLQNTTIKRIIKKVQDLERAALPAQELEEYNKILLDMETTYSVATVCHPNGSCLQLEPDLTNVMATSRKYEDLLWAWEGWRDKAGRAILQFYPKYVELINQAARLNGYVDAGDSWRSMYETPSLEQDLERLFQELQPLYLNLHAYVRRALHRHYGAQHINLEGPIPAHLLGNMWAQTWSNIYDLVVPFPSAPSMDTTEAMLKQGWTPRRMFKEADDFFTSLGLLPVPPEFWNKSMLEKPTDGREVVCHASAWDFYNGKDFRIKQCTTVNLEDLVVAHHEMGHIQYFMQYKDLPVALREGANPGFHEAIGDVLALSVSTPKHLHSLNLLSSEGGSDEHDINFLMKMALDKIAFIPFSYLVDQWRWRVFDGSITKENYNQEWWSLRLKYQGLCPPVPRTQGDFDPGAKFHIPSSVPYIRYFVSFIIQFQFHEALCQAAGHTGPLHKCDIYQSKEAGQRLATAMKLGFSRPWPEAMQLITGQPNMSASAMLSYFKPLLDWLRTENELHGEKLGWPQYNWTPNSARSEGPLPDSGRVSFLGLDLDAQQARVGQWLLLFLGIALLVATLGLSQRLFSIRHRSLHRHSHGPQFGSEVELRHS
In short: (§2)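 ACE extract (10 µg total protein) preincubated with sample for 30 min at 37 °C. HHL substrate then added for 15 min at 37 °C. NaOH and O-phthaldialdehyde added, stopped after 10 min with HCl. His-Leu fluorescence read at ex 405/em 535 nm. % inhibition = 100×(N−S)/(N−B) against negative and blank controls. Captopril positive control; at least three determinations.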

[5] = system: Human alphaherpesvirus 2; assay: Antiviral activity against HSV2 333 infected in african green monkey Vero cells assessed as virus-induced cytopathic effect at 250 ug/ml; format: functional, organism-based
In short: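 Vero cells infected with HSV-2 (strain 333); inhibition of viral replication read as cytopathic effect (CPE); compounds tested at 250 µg/mL; acyclovir as positive drug control.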

[6] = molecular target: Angiotensin-converting enzyme (Homo sapiens) (UniProt P12821); assay: Inhibition of ACE at 1 mg/ml; in short: as §2

inhibition [4] [%] | inhibition [6] [%] | Structure (SMILES) | IC50 [1] [µg/mL] | IC50 [2] [µg/mL] | IC50 [3] [µg/mL] | Activity [5]
 |  | CC(C)[C@@H]1NC(=O)[C@H](Cc2ccccc2)NC(=O)[C@H](Cc2ccccc2)NC(=O)[C@H](C)NC(=O)[C@H](C)NC(=O)CNC(=O)[C@H](Cc2ccccc2)NC(=O)[C@@H]2CCCN2C1=O [MICROTOENIN B] (cyclo(AAFFVPFG)) | > 100 | > 100 | > 100 | 
71.4 | 99.3 | C[C@@H]1O[C@@H](O[C@H]2[C@H](O)[C@@H](COC(=O)/C=C/c3ccc(O)c(O)c3)O[C@H]3OC[C@H](c4ccc(O)c(O)c4)O[C@@H]32)[C@H](O)[C@H](O)[C@H]1O |  |  |  | inactive
 |  | CC(C)[C@@H]1NC(=O)[C@@H]2CCCN2C(=O)[C@H](Cc2ccccc2)NC(=O)CNC(=O)[C@H](C)NC(=O)[C@H](C)NC(=O)[C@H](Cc2ccccc2)NC(=O)[C@H](Cc2ccccc2)NC1=O (cyclo(AAGFPVFF)) |  |  |  | inactive
67.5 | 99.8 | COc1cc(/C=C/C(=O)O[C@H]2[C@H](O[C@@H]3O[C@@H](C)[C@H](O)[C@@H](O)[C@H]3O)[C@H]3O[C@@H](c4ccc(O)c(O)c4)CO[C@@H]3O[C@@H]2CO)ccc1O |  |  |  | inactive
 |  | CC[C@@H](C)[C@@H]1NC(=O)[C@@H]2CCCN2C(=O)[C@H](Cc2ccc(O)cc2)NC(=O)[C@H](CC(N)=O)NC(=O)[C@H](Cc2ccccc2)NC(=O)[C@@H]2CCCN2C(=O)[C@H](CC(C)C)NC(=O)[C@@H]2CCCN2C1=O |  |  |  | inactive
 |  | CC(C)C[C@@H]1NC(=O)[C@H](Cc2ccc(O)cc2)NC(=O)[C@@H]2CCCN2C(=O)[C@H](C(C)C)NC(=O)[C@H](C)NC(=O)[C@H](Cc2ccccc2)NC(=O)[C@@H]2CCCN2C(=O)[C@H](C(C)C)NC1=O [MICROTOENIN A] (cyclo(AVPYLVPF)) | > 100 | > 100 | > 100 | 
 |  | CC[C@H](C)[C@@H]1NC(=O)[C@@H]2CCCN2C(=O)[C@H](CC(C)C)NC(=O)[C@@H]2CCCN2C(=O)[C@H](Cc2ccccc2)NC(=O)[C@H](CC(N)=O)NC(=O)[C@H](Cc2ccc(O)cc2)NC(=O)[C@@H]2CCCN2C1=O [MICROTOENIN C] (cyclo(FPLPIPYN)) | > 100 | > 100 | > 100 | 
 |  | CC(C)C[C@@H]1NC(=O)[C@H](C(C)C)NC(=O)[C@@H]2CCCN2C(=O)[C@H](Cc2ccccc2)NC(=O)[C@H](C)NC(=O)[C@H](C(C)C)NC(=O)[C@@H]2CCCN2C(=O)[C@H](Cc2ccc(O)cc2)NC1=O (cyclo(AFPVLYPV)) |  |  |  | inactive
75.5 | 99.7 | C[C@@H]1O[C@@H](O[C@@H]2[C@H]3O[C@@H](c4ccc(O)c(O)c4)CO[C@@H]3O[C@H](CO)[C@H]2OC(=O)/C=C/c2ccc(O)c(O)c2)[C@H](O)[C@H](O)[C@H]1O |  |  |  | inactive
